Measured values published in ChEMBL document CHEMBL1949620, “Cyclolinopeptide derivatives modify methotrexate-induced suppression of the humoral immune response in mice” (Eur J Med Chem, 2011).
The source made the active and inactive calls. The rule behind the calls is not given here. Peptide text beside a SMILES is read from it.

Legend:
Format in all cases: functional, cell-based
Splenocyte [1] = assay: Immunoregulatory activity against methotrexate-induced decrease of humoral immune response in SRBC primed BALB/c mouse splenocytes assessed as increase of antibody forming cells at 1 ug/ml after 4 days
How it was run: (§1)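 Female BALB/c mice, 12 weeks old, primed i.p. with 0.2 ml of 1% SRBC. Splenocytes taken 4 days later and cultured at 5×10⁶/ml in RPMI 1640 with 10% FCS, glutamine, pyruvate, 2-mercaptoethanol and antibiotics, plus 0.05 ml of 0.005% SRBC. Peptides (in Cremophor/ethanol, diluted in RPMI) added at culture start; MTX (0.25, 0.5 or 1.0 mM) added at 24 h. After 4 days, AFC counted by agar-gel local haemolysis; Student's t-test.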

Splenocyte [2] = assay: Immunoregulatory activity against methotrexate-induced decrease of humoral immune response in SRBC primed BALB/c mouse splenocytes assessed as increase of antibody forming cells at 10 ug/ml after 4 days; how it was run: as §1
Splenocyte [3] = assay: Immunostimulatory activity in SRBC primed BALB/c mouse splenocytes assessed as humoral immune response by measuring inhibition of antibody forming cells at 10 ug/ml after 4 days
How it was run: (§2)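 Splenocytes from female BALB/c mice (12 weeks old) primed i.p. with 0.2 ml of 1% SRBC and harvested after 4 days. Cells cultured at 5×10⁶/ml in RPMI 1640 with 10% FCS and supplements, with 0.05 ml of 0.005% SRBC antigen. Peptide (Cremophor/ethanol stock diluted in RPMI) added at initiation, no MTX. Antibody-forming cells counted by local haemolysis in agar after 4 days; Student's t-test.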

Splenocyte [4] = assay: Immunostimulatory activity in SRBC primed BALB/c mouse splenocytes assessed as humoral immune response by measuring increase of antibody forming cells at 0.25 to 1 mM after 4 days; details: 1 to 10 ug/ml, in the assay text read “at 1 to 10 ug/ml” for “at 0.25 to 1 mM”; how it was run: as §1
Splenocyte [5] = assay: Immunoregulatory activity against methotrexate-induced decrease of humoral immune response in SRBC primed BALB/c mouse splenocytes assessed as increase of antibody forming cells at […] after 4 days; how it was run: as §1
Splenocyte [6] = assay: Immunostimulatory activity in SRBC primed BALB/c mouse splenocytes assessed as humoral immune response by measuring increase of antibody forming cells after 4 days; how it was run: as §2
Splenocyte [7] = assay: Immunoregulatory activity against methotrexate-induced decrease of humoral immune response in SRBC primed BALB/c mouse splenocytes assessed as increase of antibody forming cells at 0.1 ug/ml after 4 days; how it was run: as §1
Splenocyte [8] = assay: Immunostimulatory activity in SRBC primed BALB/c mouse splenocytes assessed as humoral immune response by measuring increase of antibody forming cells at 1 ug/ml after 4 days; how it was run: as §2

| Molecule | inhibition (Splenocyte [1]) | increase of antibody forming cells (Splenocyte [2]) | inhibition (Splenocyte [3]) | Activity (Splenocyte [4]) | other results |
| --- | --- | --- | --- | --- | --- |
| CC[C@H](C)[C@@H]1NC(=O)[C@H](CC(C)C)NC(=O)[C@@H](Cc2ccccc2)N2CCN(C(=O)[C@@H]3CCCN3C(=O)[C@@H]3CCCN3C(=O)[C@H](C(C)C)NC(=O)[C@H](CC(C)C)NC(=O)[C@H]([C@@H](C)CC)NC1=O)[C@H](Cc1ccccc1)C2=O | Active | Active | – | – | – |
| CC[C@H](C)[C@@H]1NC(=O)[C@H](CC(C)C)NC(=O)[C@H](Cc2ccccc2)N2CCN(C(=O)[C@@H]3CCCN3C(=O)[C@@H]3CCCN3C(=O)[C@H](C(C)C)NC(=O)[C@H](CC(C)C)NC(=O)[C@H]([C@@H](C)CC)NC1=O)[C@@H](Cc1ccccc1)C2=O | – | Active | Active | – | – |
| CC[C@H](C)[C@H](NC(=O)[C@@H](NC(=O)[C@H](CC(C)C)NC(=O)[C@@H](Cc1ccccc1)N1CCN(C(=O)[C@@H]2CCCN2C(=O)[C@@H]2CCCN2C(=O)[C@@H](NC(=O)[C@@H](N)CC(C)C)C(C)C)[C@H](Cc2ccccc2)C1=O)[C@@H](C)CC)C(=O)O | – | Active | – | Active | – |
| CC[C@H](C)[C@H](NC(=O)[C@@H](NC(=O)[C@H](CC(C)C)NC(=O)[C@H](Cc1ccccc1)N1CCN(C(=O)[C@@H]2CCCN2C(=O)[C@@H]2CCCN2C(=O)[C@@H](NC(=O)[C@@H](N)CC(C)C)C(C)C)[C@@H](Cc2ccccc2)C1=O)[C@@H](C)CC)C(=O)O | – | – | – | inactive | inhibition (Splenocyte [5]): Active |
| CC[C@H](C)[C@@H]1NC(=O)[C@H](CC(C)C)NC(=O)[C@H](Cc2ccccc2)NC(=O)[C@H](Cc2ccccc2)NC(=O)[C@@H]2CCCN2C(=O)[C@@H]2CCCN2C(=O)[C@H](C(C)C)NC(=O)[C@H](CC(C)C)NC(=O)[C@H]([C@@H](C)CC)NC1=O (cyclo(FFLIILVPP)) | Active | Active | Active | – | Activity (Splenocyte [6]): Dose-dependent effect; inhibition (Splenocyte [7]): Active; Activity (Splenocyte [8]): inactive |
| H-LVPPFFLII-OH | – | Active | – | inactive | – |
